Our source for the IC50, Ki and inhibition values is ChEMBL document CHEMBL1143040, “Aporphine metho salts as neuronal nicotinic acetylcholine receptor blockers” (Bioorg Med Chem, 2007).

pIC50, pKi: −log10 of the molar value.

What all share (format): cell-based
In assay [1] the target is T1, Neuronal acetylcholine receptor subunit alpha-7 (Homo sapiens, UniProt P36544). Briefly: Displacement of [125I]alpha-bungarotoxin from human alpha-7 nAChR expressed in SH-SY5Y cells. The procedure, abridged: (§1)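 Membrane homogenates from a clonal cell line stably expressing human α7 nAChR. Radioligand was [125I]α-bungarotoxin at 0.2 nM in 140 mM NaCl, 1 mM EDTA, 50 mM Tris-HCl, pH 7.4. Nonspecific binding was defined with 10 μM nicotine. Ki came from non-linear regression fits by Cheng-Prusoff. Mean ± SEM of four experiments, triplicate samples, from at least two membrane preparations.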
T1 sequence (P36544 whole entry): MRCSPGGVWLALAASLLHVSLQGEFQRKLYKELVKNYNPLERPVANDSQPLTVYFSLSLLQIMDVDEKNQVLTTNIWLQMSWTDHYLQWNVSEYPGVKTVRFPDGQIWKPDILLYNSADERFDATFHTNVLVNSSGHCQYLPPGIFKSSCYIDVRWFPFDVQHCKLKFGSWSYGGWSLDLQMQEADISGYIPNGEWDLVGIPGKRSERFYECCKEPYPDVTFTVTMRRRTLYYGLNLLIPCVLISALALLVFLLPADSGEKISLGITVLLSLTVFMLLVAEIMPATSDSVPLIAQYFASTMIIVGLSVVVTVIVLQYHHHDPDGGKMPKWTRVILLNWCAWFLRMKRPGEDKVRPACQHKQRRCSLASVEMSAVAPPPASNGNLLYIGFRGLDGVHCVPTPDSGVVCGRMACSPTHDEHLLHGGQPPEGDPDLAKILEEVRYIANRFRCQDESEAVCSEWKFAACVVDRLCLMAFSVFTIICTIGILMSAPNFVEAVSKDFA
A general note: Displacement assays read how much labelled ligand stays bound in the presence of the test substance.

For assay [2], the target named is Neuronal acetylcholine receptor; alpha4/beta2 (Homo sapiens, UniProt P17787+P43681). The assay is described as follows: Displacement of [3H]cytisine from human alpha-4-beta-2 nAChR expressed in SH-EP1 cells. The method, boiled down:
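Radioligand displacement used membrane homogenates from a clonal cell line stably expressing human α4β2 nAChR. [3H]cytisine was at 1 nM in saline of 120 mM NaCl, 5 mM KCl, 1 mM MgCl2, 2.5 mM CaCl2, 50 mM Tris, pH 7.0. Nonspecific binding was defined with 10 μM nicotine. Ki was obtained from regression fits by Cheng-Prusoff. Mean ± SEM of four experiments in triplicate.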

Assay [3] addresses T1, Neuronal acetylcholine receptor subunit alpha-7. Briefly: Inhibition of 0.2 nM [125I]alpha-bungarotoxin binding to human alpha-7 nAChR expressed in SH-SY5Y cells. The procedure, abridged: as §1

Neuronal acetylcholine receptor; alpha4/beta2, sequence (P17787 whole entry): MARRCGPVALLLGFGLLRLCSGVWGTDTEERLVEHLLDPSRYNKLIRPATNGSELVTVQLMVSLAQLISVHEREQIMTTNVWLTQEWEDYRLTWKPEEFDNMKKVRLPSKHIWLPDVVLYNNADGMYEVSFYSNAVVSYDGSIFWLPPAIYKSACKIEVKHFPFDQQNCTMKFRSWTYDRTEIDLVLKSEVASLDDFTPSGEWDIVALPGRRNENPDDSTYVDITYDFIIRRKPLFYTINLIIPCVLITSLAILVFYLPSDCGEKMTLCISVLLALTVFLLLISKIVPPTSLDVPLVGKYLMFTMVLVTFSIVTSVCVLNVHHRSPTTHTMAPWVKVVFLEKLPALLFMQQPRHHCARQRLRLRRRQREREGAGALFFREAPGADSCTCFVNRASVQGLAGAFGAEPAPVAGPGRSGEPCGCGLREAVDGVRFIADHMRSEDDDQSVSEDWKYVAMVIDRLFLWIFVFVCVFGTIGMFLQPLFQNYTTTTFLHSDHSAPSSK
Neuronal acetylcholine receptor; alpha4/beta2, sequence (P43681 whole entry): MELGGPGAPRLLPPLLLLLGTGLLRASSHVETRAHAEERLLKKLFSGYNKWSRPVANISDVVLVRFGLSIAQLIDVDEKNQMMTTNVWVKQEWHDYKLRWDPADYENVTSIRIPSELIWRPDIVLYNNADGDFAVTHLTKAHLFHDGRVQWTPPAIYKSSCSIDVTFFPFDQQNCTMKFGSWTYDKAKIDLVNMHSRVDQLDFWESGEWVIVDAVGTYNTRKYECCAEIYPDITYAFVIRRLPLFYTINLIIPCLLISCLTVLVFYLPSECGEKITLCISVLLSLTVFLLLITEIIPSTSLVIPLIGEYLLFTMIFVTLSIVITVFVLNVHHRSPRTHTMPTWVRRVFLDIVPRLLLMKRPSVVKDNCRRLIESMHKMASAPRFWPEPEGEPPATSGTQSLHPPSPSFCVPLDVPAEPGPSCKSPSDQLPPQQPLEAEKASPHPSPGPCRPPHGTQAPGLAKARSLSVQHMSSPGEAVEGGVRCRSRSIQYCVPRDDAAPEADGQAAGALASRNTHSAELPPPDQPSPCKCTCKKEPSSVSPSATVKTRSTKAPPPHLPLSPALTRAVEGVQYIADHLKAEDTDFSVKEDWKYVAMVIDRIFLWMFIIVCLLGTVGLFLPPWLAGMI

One may read the pIC50 as the negative decadic logarithm of the IC50, by convention in mol/L. Lower therefore signals a high IC50. One may read the pKi as −log10 of the Ki, conventionally taken in molar units. In assay [1], `COc1cc2c(cc1OC)-c1c(OC)c(O)cc3c1[C@H](C2)[N+](C)(C)CC3` [PREDICENTRINE METHIODIDE] gave a negative-log IC50 (pIC50) of 4.57 and a negative logarithm of the Ki (pKi) of 4.68. In assay [2], this compound gave a pIC50 of 5.49 and a negative logarithm of the Ki (pKi) of 6.01.

In assay [1], `COc1cc2c(cc1OC)-c1c(OC)c(OC)cc3c1[C@H](C2)[N+](C)(C)CC3` [GLAUCINE METHIODIDE] gave a pIC50 of 4.68 and a pKi of 4.74. Further, in assay [2], the pIC50 was 4.47 and the pKi is 5.00.

As for `COc1cc2c(cc1O)C[C@H]1c3c(cc(OC)c(OC)c3-2)CC[N+]1(C)C`, in assay [1], the pIC50 is 4.92 and the pKi was 5.00. In addition, in assay [2], the negative-log IC50 (pIC50) was 5.52 and the negative logarithm of the Ki (pKi) was 6.04.

As to `COc1cc2c(cc1O)C[C@H]1c3c(cc(O)c(OC)c3-2)CC[N+]1(C)C` [BOLDINE METHIODIDE], in assay [1], the pIC50 is 4.74 and the negative-log Ki (pKi) is 4.82. Besides, in assay [2], the pIC50 was 5.09 and the negative logarithm of the Ki (pKi) is 5.60.

The term inhibition denotes the share of the control response that was lost under treatment. The low end stands for a response near the control, the high end for a response far below the control. Take `COc1cc2c(cc1O)C[C@H]1c3c(c(Br)c(O)c(OC)c3-2)CCN1C` [3-BROMOBOLDINE]: in assay [1], the negative-log IC50 (pIC50) was 4.00 and the negative-log Ki (pKi) is 4.08. In assay [2], this compound showed a pIC50 of 4.00 and a pKi of 4.52. For the same compound, in assay [3], the inhibition is 91%.

In assay [1], `COc1cc2c(c(Br)c1O)C[C@H]1c3c(c(Br)c(O)c(OC)c3-2)CCN1C` showed a pIC50 of 3.94 and a pKi of 4.02. In assay [2], the negative-log IC50 (pIC50) is 4.00 and the pKi is 4.51. The same compound had an inhibition in assay [3] of 85%.

Take `COc1cc2c(cc1O)C[C@H]1c3c(cc(O)c(OC)c3-2)CCN1C` [BOLDINE]: the pIC50 in assay [1] was 4.09; in assay [2], 5.00. Also, the negative-log Ki (pKi) in assay [1] was 4.17; in assay [2], 5.52.
